# Assay results from different studies.
# Each line is one published result; the experiments were not run side by side.
# Organism: Mycobacterium tuberculosis
# Observed: microbial growth
# Strain: H37RV
Compound,concentration,time,measurement,result
NC(=S)c1cncc(Cn2c(=S)[nH]c3cc(CO)c(Cl)cc3c2=O)c1,,,MIC90,4.61 µM
FC(F)(F)c1ccc(CCNc2cc(-c3ccccn3)nc3nncn23)cc1,,,IC90,0.53 µM
NNC(=O)c1ccncc1,,,MIC50,0.56 µg/mL
N#Cc1cncc(Cn2c(=S)[nH]c3cc(CO)c(Cl)cc3c2=O)c1,,,MIC90,2.7 µM
Cc1ccc(-c2cc(NCCc3ccc(C(F)(F)F)cc3)n3cnnc3n2)o1,,,IC90,0.37 µM
COCCNC(=O)c1sc2nc(-c3ccc(OC)cc3)cc(C(F)(F)F)c2c1N,,,IC50,> 100 µM
Fc1ccc(CCOc2cc(-c3ccccn3)nc3nncn23)cc1,,,MIC,> 100 µM
NCC[C@H](O)C(=O)N[C@@H]1C[C@H](N)[C@@H](O[C@H]2O[C@H](CN)[C@@H](O)[C@H](O)[C@H]2O)[C@H](O)[C@H]1O[C@H]1O[C@H](CO)[C@@H](O)[C@H](N)[C@H]1O,2.5 µg/mL,,inhibition,~90%
O=c1c2ccncc2[nH]c(=S)n1Cc1cccnc1,,,MIC90,> 100 µM
COc1ccc(-c2cc(C(F)(F)F)c3c(N)c(C(=O)N4CC5(CCOC5)C4)sc3n2)cc1,,,IC50,24 µM
Cc1ccc(CCNc2cc(-c3ccccn3)nc3nncn23)cc1,,,MIC,0.26 µM
CC(c1cccnc1)n1c(=S)[nH]c2ccc(Cl)cc2c1=O (centres unmarked),,,MIC90,66.2 µM
COc1ccc(-c2cc(C(F)(F)F)c3cc(C(=O)NC(C)c4ccccc4)sc3n2)cc1 (centres unmarked),,,IC50,2.5 µM
CCc1ccc(CCNc2cc(-c3ccccn3)nc3nnc(C4CC4)n23)cc1,,5 days,MIC,17 to 50 µM
COc1ccc(-c2cc(C(F)(F)F)c3c(N)c(C(=O)NCCc4ccccc4)sc3n2)cc1,,,IC50,> 100 µM
CC(C)c1ccc(Cn2c(=S)[nH]c3ccc(Cl)cc3c2=O)cn1,,,MIC90,> 100 µM
COc1ccc(-c2cc(C(F)(F)F)c3c(N)c(C(=O)NCCSC)sc3n2)cc1,,,IC50,42 µM
O=c1c2cc(Cl)ccc2[nH]c(=S)n1Cc1cncc(-c2nnn[nH]2)c1,,,MIC90,> 100 µM
Nc1c(C(=O)N2CCOCC2)sc2nc(Cl)ccc12,,,IC50,> 100 µM
Clc1ccc(CCNc2cc(-c3ccccn3)nc3nnc(C4CC4)n23)cc1,,,MIC,36 µM
